Test results from ChEMBL document CHEMBL1806443, “Novel imidazo[4,5-b]pyridine and triaza-benzo[c]fluorene derivatives: synthesis, antiproliferative activity and DNA binding studies” (Eur J Med Chem, 2011).
The source made the active and inactive calls. The rule behind the calls is not given here.

Columns and labels:
SW-620 [1] = assay: Cell cycle arrest in human SW620 cells assessed as accumulation at subG1 phase at 1 uM after 48 hrs by propidium iodide staining based flow cytometeric analysis (reference value: 29.1 +/- 1.1%); type: functional
SW-620 [2] = assay: Induction of apoptosis in human SW620 cells assessed as morphological change at 5 to 10 uM after 24 to 48 hrs by microscopic analysis; type: functional, cell-based
Summary of the method: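 Cells were seeded at 3 × 10^4 per well and exposed 24 h later to 1, 5 or 10 µM for 24 and 48 h. Apoptotic morphology (cell shrinkage, chromatin condensation) was scored by inverted light microscopy at 200× magnification.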

Nucleic Acid [3] = assay: Binding affinity to calf thymus DNA assessed as hypochromic changes at 347 nm wavelength by UV-Vis spectrophotometric titrations; type: nucleic-acid assay; conditions: Bos taurus
Summary of the method: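 UV/Vis titration: aliquots of ct-DNA (concentration as phosphate) added to compound solution in sodium cacodylate buffer pH 7.0, I = 0.05 mol dm^-3, 1 cm quartz cuvettes. Hypochromism followed at band maxima. Compound absorbance linear up to 2.0 × 10^-5 mol dm^-3. Binding data fitted by the Scatchard equation.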

MIA PaCa-2 [4] = assay: Antiproliferative activity against human MIAPaCa2 cells after 72 hrs by MTT assay; type: functional, cell-based; conditions: Homo sapiens, MIA PaCa-2, 72 h
Summary of the method: (§1)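 Monolayer cells in DMEM with 10% FBS, 2 mM L-glutamine, penicillin and streptomycin at 37 °C, 5% CO2. Seeded at 3000-6000 cells/well by doubling time on day 0. Five 10-fold dilutions (0.01–100 µM) were added and incubated 72 h. MTT read-out, converted to percentage growth. IC50 by linear regression between bracketing concentrations. Quadruplicate points, three independent experiments, ANOVA/Tukey p<0.05.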

MCF7 = assay: Cytostatic activity against human MCF7 cells at 1 to 10 uM after 72 hrs by MTT assay; type: functional, cell-based
Summary of the method: (§2)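 Monolayers in DMEM with 10% FBS, 2 mM L-glutamine, penicillin and streptomycin (37 °C, 5% CO2) were seeded at 3000–6000 cells/well on day 0. Five 10-fold dilutions (0.01–100 µM) were added, followed by 72-h incubation and MTT read-out. Absorbances were converted to percentage growth by the NIH formulae. Each point was run in quadruplicate in three experiments; ANOVA with Tukey test.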

MIA PaCa-2 [5] = assay: Cell cycle arrest in human MIAPaCa2 cells assessed as accumulation at S phase at 10 uM after 24 hrs by propidium iodide staining based flow cytometeric analysis (reference value: 29.2 +/- 4.2%); type: functional
MIA PaCa-2 [6] = assay: Cytostatic activity against human MIAPaCa2 cells at 1 to 10 uM after 72 hrs by MTT assay; type: functional, cell-based; summary of the method: as §2
SW-620 [7] = assay: Cell cycle arrest in human SW620 cells assessed as accumulation at S phase at 1 uM after 48 hrs by propidium iodide staining based flow cytometeric analysis (reference value: 31.9 +/- 1%); type: functional
SW-620 [8] = assay: Cell cycle arrest in human SW620 cells assessed as accumulation at G1 phase at 5 uM after 24 hrs by propidium iodide staining based flow cytometeric analysis (reference value: 29.3 +/- 1.5%); type: functional
WI-38 = assay: Antiproliferative activity against human WI38 cells at 0.1 to 10 uM after 72 hrs by MTT assay; type: cell-based; conditions: wi-38, 72 h; summary of the method: as §1
SW-620 [9] = assay: Cell cycle arrest in human SW620 cells assessed as accumulation at subG1 phase at 10 uM after 48 hrs by propidium iodide staining based flow cytometeric analysis (reference value: 29.1 +/- 1.1%); type: functional
Summary of the method: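 Cells seeded at 3 × 10^4 per well and treated 24 h later with 1, 5 or 10 µM for 24 and 48 h. Adherent and floating cells were pooled, washed in PBS and fixed in 70% ethanol. They were then stained with propidium iodide 10 µg/mL plus RNase A 0.2 µg/mL. Flow cytometry counted 10000 events; each point was run in triplicate; significance was taken at p < 0.05.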

SK-BR-3 = assay: Antiproliferative activity against human SKBR3 cells at 0.1 to 10 uM after 72 hrs by MTT assay; type: functional, cell-based; summary of the method: as §1
SW-620 [10] = assay: Cell cycle arrest in human SW620 cells assessed as accumulation at S phase at 10 uM after 24 hrs by propidium iodide staining based flow cytometeric analysis (reference value: 48.4 +/- 1.4%); type: functional
SW-620 [11] = assay: Antiproliferative activity against human SW620 cells at 0.1 to 10 uM after 72 hrs by MTT assay; type: functional, cell-based; summary of the method: as §1
MIA PaCa-2 [12] = assay: Cell cycle arrest in human MIAPaCa2 cells assessed as accumulation at G1 phase at 10 uM after 48 hrs by propidium iodide staining based flow cytometeric analysis (reference value: 65.2 +/- 1.9%); type: functional
MIA PaCa-2 [13] = assay: Cell cycle arrest in human MIAPaCa2 cells assessed as accumulation at subG1 phase at 1 uM after 48 hrs by propidium iodide staining based flow cytometeric analysis (reference value: 46.8 +/- 0.7%); type: functional
MIA PaCa-2 [14] = assay: Cell cycle arrest in human MIAPaCa2 cells assessed as accumulation at G2/M phase at 5 uM after 24 hrs by propidium iodide staining based flow cytometeric analysis (reference value: 19.5 +/- 3.9%); type: functional
MIA PaCa-2 [15] = assay: Cell cycle arrest in human MIAPaCa2 cells assessed as accumulation at G1 phase at 1 uM after 48 hrs by propidium iodide staining based flow cytometeric analysis (reference value: 65.2 +/- 1.9%); type: functional
HEp-2 = assay: Antiproliferative activity against human Hep2 cells at 0.1 to 10 uM after 72 hrs by MTT assay; type: functional, cell-based; summary of the method: as §1
SW-620 [16] = assay: Cell cycle arrest in human SW620 cells assessed as accumulation at G2/M phase at 5 uM after 24 hrs by propidium iodide staining based flow cytometeric analysis (reference value: 22.3 +/- 2.9%); type: functional
Nucleic Acid [17] = assay: Binding affinity to calf thymus DNA assessed as fluorescence quenching at compound to DNA ratio of 0.28 by fluorimetric titrations; type: nucleic-acid assay; conditions: Bos taurus
Summary of the method: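 Fluorimetric titration: portions of ct-DNA (sonicated, filtered, concentration as phosphate) added to compound in cacodylate buffer pH 7.0, I = 0.05 mol dm^-3. Emission 350–600 nm, sample absorbance <0.05 at excitation, mostly DNA excess (r < 0.1). Ks and n = [bound compound]/[DNA phosphate] by non-linear least-squares Scatchard fitting.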

SW-620 [18] = assay: Cell cycle arrest in human SW620 cells assessed as accumulation at G1 phase at 10 uM after 48 hrs by propidium iodide staining based flow cytometeric analysis (reference value: 52.7 +/- 0.9%); type: functional
MIA PaCa-2 [19] = assay: Cell cycle arrest in human MIAPaCa2 cells assessed as accumulation at subG1 phase at 10 uM after 24 hrs by propidium iodide staining based flow cytometeric analysis (reference value: 48.7 +/- 0.7%); type: functional
Nucleic Acid [20] = assay: Binding affinity to calf thymus DNA assessed as appearance of weak, negative induced CD band at 337 nm wavelength by circular dichroism spectroscopy; type: nucleic-acid assay; conditions: Bos taurus
Summary of the method: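 CD spectra of ct-DNA (1.0 × 10^-5 mol dm^-3, as phosphate) titrated with compound at 25 °C. Sodium cacodylate buffer pH 7.0, I = 0.05 mol dm^-3, 1 cm quartz cuvette. DNA band (~274–275 nm) and induced bands above 300 nm followed versus r = [compound]/[ct-DNA].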

Activity (Nucleic Acid [3]): 45%
IC50 (MIA PaCa-2 [4]): 0.74 µM
log Ks (Nucleic Acid [17]): 5.9
Activity (Nucleic Acid [20]): Active
Structure (SMILES): Cl.c1cnc2nc3ccc4ccc(C5=NCCN5)cc4n3c2c1
Activity (SW-620 [1]): 25.4%
Activity (SW-620 [2]): Active
Activity (MCF7): Active
Activity (MIA PaCa-2 [5]): 29.3%
Activity (MIA PaCa-2 [6]): Active
Activity (SW-620 [7]): 45.4%
Activity (SW-620 [8]): 86.1%
Activity (WI-38): Toxic
Activity (SW-620 [9]): 40.6%
Activity (SK-BR-3): Active
Activity (SW-620 [10]): 47.3%
Activity (SW-620 [11]): Active
Activity (MIA PaCa-2 [12]): 26.1%
Activity (MIA PaCa-2 [13]): 33.8%
Activity (MIA PaCa-2 [14]): 18.3%
Activity (MIA PaCa-2 [15]): 42.4%
Activity (HEp-2): Active
Activity (SW-620 [16]): 2.1%
Activity (SW-620 [18]): 39.9%
Activity (MIA PaCa-2 [19]): 50.2%
